According to ChEMBL document CHEMBL1125805, “Cholecystokinin antagonists: (R)-tryptophan-based hybrid antagonists of high affinity and selectivity for CCK-A receptors” (J Med Chem, 1991):

How the values were obtained:
[1] = target: T1, Cholecystokinin receptor type A (Cavia porcellus, UniProt Q63931); test: Inhibition of [125I]Bolton-Hunter CCK-8 binding to cholecystokinin type A receptor in guinea pig pancreatic membranes.; assay type: cell membranes
T1 sequence (Q63931 whole entry): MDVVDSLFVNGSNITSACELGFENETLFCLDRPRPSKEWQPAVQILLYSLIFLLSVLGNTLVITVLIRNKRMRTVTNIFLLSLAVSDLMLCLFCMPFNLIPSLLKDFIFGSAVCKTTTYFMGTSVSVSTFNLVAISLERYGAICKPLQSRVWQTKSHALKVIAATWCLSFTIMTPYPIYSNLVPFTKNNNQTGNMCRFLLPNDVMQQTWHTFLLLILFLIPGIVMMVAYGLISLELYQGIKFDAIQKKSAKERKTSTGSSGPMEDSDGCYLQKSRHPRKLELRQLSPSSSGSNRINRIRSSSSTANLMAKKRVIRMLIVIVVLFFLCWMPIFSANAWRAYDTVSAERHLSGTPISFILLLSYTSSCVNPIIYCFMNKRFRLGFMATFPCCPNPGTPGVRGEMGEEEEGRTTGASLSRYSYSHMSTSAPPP

Cavia porcellus [2] = species on record: Cavia porcellus; test: Inhibition of CCK-8-stimulated amylase release; assay type: functional
Cavia porcellus [3] = species on record: Cavia porcellus; test: The compound was tested for the inhibition of CCK-8-stimulated amylase release; assay type: functional
Method in brief: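 Amylase release was stimulated with CCK-8 at 3 × 10⁻¹⁰ M as the reference concentration, following a published procedure. Inhibition by test compounds gave IC50 values.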

IC50 [1] | Compound | IC50 (Cavia porcellus [2]) | IC50 (Cavia porcellus [3])
520 nM | CCCCCN(CCCCC)C(=O)[C@H](Cc1c[nH]c2ccccc12)NC(=O)c1cc2ccccc2[nH]1 | < 30000 nM | 
29 nM | CCCCCN(CCCCC)C(=O)[C@@H](Cc1c[nH]c2ccccc12)NC(=O)c1ccc2ccccc2c1 | 360 nM | 
 | CCCCCN(CCCCC)C(=O)[C@@H](Cc1c[nH]c2ccccc12)NC(=O)c1ccc[nH]1 | > 100000 nM | 
180 nM | C[C@H](NC(=O)[C@@H](Cc1c[nH]c2ccccc12)NC(=O)c1cnc2ccccc2c1)c1ccccc1 |  | 
 | CCCCCN(CCCCC)C(=O)C(Cc1c[nH]c2ccc(OCc3ccccc3)cc12)NC(=O)c1cnc2ccccc2c1 (configuration not stated) | < 100000 nM | 
48 nM | CCCCCN(CCCCC)C(=O)[C@H](Cc1c[nH]c2ccc(F)cc12)NC(=O)c1cnc2ccccc2c1 | > 100000 nM | 
 | CCCCCN(CCCCC)C(=O)[C@@H](Cc1c[nH]c2ccccc12)NC(=O)c1cc(O)c2cccc(O)c2n1 | 46 nM | 
 | CCCCCN(CCCCC)C(=O)[C@@H](Cc1c[nH]c2ccccc12)NC(=O)c1ccc2cc(O)ccc2c1 | 100000 nM | 
46 nM | CCCCCN(CCCCC)C(=O)[C@@H](CC1C(=O)Nc2ccccc21)NC(=O)c1cnc2ccccc2c1 (some centres not stated) | 62 nM | 
880 nM | CCCCCN(CCCCC)C(=O)[C@@H](Cc1c[nH]c2ccccc12)NC(=O)c1cc2ccccc2cn1 | < 100000 nM | 
400 nM | CCOC(=O)CN(Cc1ccccc1)C(=O)[C@@H](Cc1c[nH]c2ccccc12)NC(=O)c1cnc2ccccc2c1 |  | 
190 nM | CCCCCN(CCCCC)C(=O)[C@@H](Cc1c[nH]c2ccccc12)NC(=O)c1ccc(Cl)c(Cl)c1 | 2500 nM | 
1500 nM | CCCCCN(CCCCC)C(=O)[C@H](Cc1c[nH]c2ccccc12)NC(=O)Nc1cccc(C)c1 | < 100000 nM | 
1100 nM | CCCCCN(CCCCC)C(=O)[C@@H](Cc1c[nH]c2ccccc12)NC(=O)Nc1cccc(C)c1 | > 30000 nM | 
 | CCCCCN(CCCCC)C(=O)[C@H](Cc1c[nH]c2ccccc12)NC(=O)c1cnc2ccccc2c1 | < 100000 nM | 
 | CCCCCN(CCCCC)C(=O)[C@@H](Cc1c[nH]c2ccccc12)NC(=O)c1cnc2ccccc2c1 | 43 nM | 
670 nM | CCCCCN(CCCCC)C(=O)[C@H](Cc1c[nH]c2ccccc12)NC(=O)c1ccc(Cl)c(Cl)c1 | > 30000 nM | 
239 nM | CCCCCN(CCCCC)C(=O)[C@@H](Cc1c[nH]c2ccccc12)NC(=O)c1ccc2ncccc2c1 | < 10000 nM | 
4200 nM | CCCCCN(CCCCC)C(=O)[C@@H](Cc1c[nH]c2ccccc12)NC(=O)Nc1ccc(Cl)cc1 |  | 
51 nM | CCCCCN(CCCCC)C(=O)[C@@H](Cc1c[nH]c2ccccc12)NC(=O)c1cc(O)c2ccccc2n1 | 110 nM | 

IC50 [1] | Compound | IC50 (Cavia porcellus [2]) | IC50 (Cavia porcellus [3])
14600 nM | CCCCCN(CCCCC)C(=O)[C@@H](Cc1c[nH]c2ccccc12)NC(=O)c1cccnc1 | > 100000 nM | 
7 nM | CCCCCN(CCCCC)C(=O)[C@@H](CCC(=O)O)NC(=O)c1cc(O)c2cccc(O)c2n1 | 106 nM | 
475 nM | CCCCCN(CCCCC)C(=O)[C@H](Cc1c[nH]c2ccccc12)NC(=O)c1ccc(Cl)cc1 | < 30000 nM | 
390 nM | CCCCCN(CCCCC)C(=O)[C@@H](Cc1c[nH]c2ccccc12)NC(=O)c1ccc2cccc(O)c2n1 | < 100000 nM | 
810 nM | C[C@@H](NC(=O)[C@@H](Cc1c[nH]c2ccccc12)NC(=O)c1cnc2ccccc2c1)c1ccccc1 |  | > 10000 nM
430 nM | CCCCCN(CCCCC)C(=O)[C@@H](Cc1c[nH]c2ccccc12)NC(=O)c1c[nH]c2ccccc12 | < 10000 nM | 
11 nM | CCCCCN(CCCCC)C(=O)[C@@H](Cc1c[nH]c2ccc(O)cc12)NC(=O)c1cnc2ccccc2c1 | 27 nM | 
120 nM | CCCCCN(CCCCC)C(=O)[C@@H](Cc1c[nH]c2ccccc12)NC(=O)c1ccc2ccccc2n1 | 1300 nM | 
600 nM | CN(Cc1ccccc1)C(=O)[C@@H](Cc1c[nH]c2ccccc12)NC(=O)c1cnc2ccccc2c1 |  | 
 | CCCCCN(CCCCC)C(=O)[C@@H](Cc1c(Sc2ccccc2[N+](=O)[O-])[nH]c2ccccc12)NC(=O)c1cnc2ccccc2c1 | < 100000 nM | 
 | CCCCCN(CCCCC)C(=O)[C@@H](Cc1c[nH]c2ccccc12)NC(=O)c1nccc2ccccc12 | > 100000 nM | 
370 nM | CCCCCN(CCCCC)C(=O)[C@@H](Cc1c[nH]c2ccccc12)NC(=O)c1ccc(Cl)cc1 | < 10000 nM | 
> 10000 nM | CCCCCN(CCCCC)C(=O)[C@H](Cc1c[nH]c2ccccc12)NC(=O)Nc1ccc(C)cc1 |  | 
> 10000 nM | CCCCCN(CCCCC)C(=O)[C@H](Cc1c[nH]c2ccccc12)NC(=O)Nc1ccc(Cl)cc1 |  | 
155 nM | CCCCCN(CCCCC)C(=O)[C@@H](Cc1c[nH]c2ccccc12)NC(=O)c1cc2cc(F)ccc2[nH]1 | < 100000 nM | 
500 nM | CCCCCN(CCCCC)C(=O)[C@@H](Cc1c[nH]c2ccccc12)NC(=O)c1cccc2ccccc12 | < 30000 nM | 
> 1000 nM | CCCCCN(CCCCC)C(=O)[C@@H](Cc1c[nH]c2ccccc12)NC(=O)/C=C/c1cccnc1 | < 100000 nM | 
 | CCCCCN(CCCCC)C(=O)[C@@H](Cc1c[nH]c2ccccc12)NC(=O)c1cc2ccccc2[nH]1 | 670 nM | 
> 100000 nM | O=C(N[C@@H](Cc1c[nH]c2ccccc12)C(=O)O)c1ccc(Cl)cc1 [BENZOTRIPT] |  | 
